Activity calls are given as the source filed them.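 The calls were made as follows: active = IC50 for blocking EBNA-1 binding to its DNA probe at or below 10 µM; inactive = the rest.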
Target: Epstein-Barr virus nuclear antigen 1 (EBNA-1) DNA-binding domain
Experiment: EBNA-1 DNA-binding inhibitor potency, late-stage follow-up, biochemical, fluorescence polarization, dose response, powder samples (AID 489000)
Settings: Recombinant EBNA-1 DBD, Cy5-DNA fluorescence polarization
How it was run: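 assay system = EBNA-1 DNA-binding region, aa 448-610, recombinant from E. coli | times = 30 min pre-mix, 1 h with compound, RT | medium = Tris/NaCl buffer, pH 7.4 | technique = Cy5 fluorescence polarization | replicates = triplicate | reagent = 10 nM Cy5-tagged hairpin DNA probe, 36 bp | benchmarks = high control without EBNA-1, low control with EBNA-1 only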

IC50 | SMILES
inactive | Cc1cccc(C(=O)Nc2nc3ccc(S(C)(=O)=O)cc3s2)c1
> 148 µM (inactive) | Cc1ccc(C(=O)Nc2nc3ccc(Br)cc3s2)cc1C
inactive | COc1cccc(C(=O)Nc2nc3ccc(S(C)(=O)=O)cc3s2)c1
> 148 µM (inactive) | Cc1ccccc1C(=O)Nc1nc2ccc(S(C)(=O)=O)cc2s1
> 148 µM (inactive) | COc1ccc2nc(NC(=O)c3ccc(C)c(C)c3)sc2c1
> 148 µM (inactive) | Cc1ccc(C(=O)Nc2nc3cc(Br)ccc3s2)cc1C
> 148 µM (inactive) | Cc1ccc(C(=O)Nc2nc3ccc(S(C)(=O)=O)cc3s2)cc1
inactive | COc1ccc(C(=O)Nc2nc3ccc(S(C)(=O)=O)cc3s2)cc1
> 148 µM (inactive) | CS(=O)(=O)c1ccc2nc(NC(=O)c3cccc(F)c3)sc2c1
> 148 µM (inactive) | COc1cccc2sc(NC(=O)c3ccc(C)c(C)c3)nc12
> 148 µM (inactive) | COc1ccc2sc(NC(=O)c3ccc(C)c(C)c3)nc2c1
> 148 µM (inactive) | Cc1ccc(C(=O)Nc2nc3cc(F)ccc3s2)cc1C
> 148 µM (inactive) | CS(=O)(=O)c1ccc2nc(NC(=O)c3cccc(Cl)c3)sc2c1

Continued, molecule first:

SMILES | IC50
Cc1cc(C(=O)CSc2nnnn2-c2ccc(Cl)cc2)c(C)n1CC1CCCO1 (centres undefined) | > 148 µM (inactive)
CS(=O)(=O)c1ccc2nc(NC(=O)c3ccccc3Cl)sc2c1 | > 148 µM (inactive)
COc1ccc(-n2nnnc2SCC(=O)c2cc(C)n(CC3CCCO3)c2C)cc1 (centres undefined) | > 16.4 µM (inactive)
COc1ccccc1C(=O)Nc1nc2ccc(S(C)(=O)=O)cc2s1 | > 148 µM (inactive)
CS(=O)(=O)c1ccc2nc(NC(=O)c3ccccc3F)sc2c1 | > 148 µM (inactive)
Cc1cc(C(=O)CSc2nnnn2-c2ccccc2)c(C)n1C | inactive
Cc1cc(C(=O)CSc2nnnn2-c2ccccc2)c(C)n1Cc1cccs1 | > 148 µM (inactive)
Cc1cc(C(=O)CSc2nnnn2-c2cccc(F)c2)c(C)n1CC1CCCO1 (centres undefined) | > 148 µM (inactive)
CS(=O)(=O)c1ccc2nc(NC(=O)c3ccc(Cl)cc3)sc2c1 | inactive
O=C(CSc1nnnn1-c1ccccc1)c1ccn(CC2CCCO2)c1 (centres undefined) | > 148 µM (inactive)
Cc1cc(C(=O)CSc2nnnn2C2CC2)c(C)n1CC1CCCO1 (centres undefined) | inactive
Cc1ccccc1-n1nnnc1SCC(=O)c1cc(C)n(CC2CCCO2)c1C (centres undefined) | > 148 µM (inactive)
Cc1cccc(-n2nnnc2SCC(=O)c2cc(C)n(CC3CCCO3)c2C)c1 (centres undefined) | > 148 µM (inactive)
CCn1c(C)cc(C(=O)CSc2nnnn2-c2ccccc2)c1C | > 148 µM (inactive)
COCCn1c(C)cc(C(=O)CSc2nnnn2-c2ccccc2)c1C | > 148 µM (inactive)
Cc1cc(C(=O)CSc2nnnn2C)c(C)n1CC1CCCO1 (centres undefined) | > 148 µM (inactive)

— PubChem BioAssay AID489000 (The Scripps Research Institute Molecular Screening Center, 2010)
